Tested on: Fibroblast
Experiment: Multiplex assay against human fibroblast
Format: toxicity, cell-based
How it was run: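 Phenotypes for tubulin, mitochondrial mass and membrane permeability are expressed as per cents of healthy-nucleus cells. Cells were stained live at seeding with Hoechst33342, BioTracker Green Microtubule Cytoskeleton Dye, MitoTracker Red and Annexin V Alexa Fluor 680, then imaged after compound addition on a CQ1 microscope at 37°C and 5% CO2. Machine-learning gating in CellPathfinder separated Hoechst high-intensity objects from normal cells, divided normal cells by nuclear state (healthy, pyknosed, fragmented) and divided pyknosed cells into mitotic or apoptotic.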

[1] = 12 h, 1 µM, compound concentration 1 uM, replicate 1
[2] = 12 h, 1 µM, compound concentration 1 uM, replicate 2
[3] = 12 h, 10 µM, compound concentration 10 uM, replicate 1
[4] = 12 h, 10 µM, compound concentration 10 uM, replicate 2
[5] = 24 h, 1 µM, compound concentration 1 uM, replicate 1
[6] = 24 h, 1 µM, compound concentration 1 uM, replicate 2
[7] = 24 h, 10 µM, compound concentration 10 uM, replicate 1
[8] = 24 h, 10 µM, compound concentration 10 uM, replicate 2
[9] = 48 h, 1 µM, compound concentration 1 uM, replicate 1
[10] = 48 h, 1 µM, compound concentration 1 uM, replicate 2
[11] = 48 h, 10 µM, compound concentration 10 uM, replicate 1
[12] = 48 h, 10 µM, compound concentration 10 uM, replicate 2

For `CCCS(=O)(=O)c1nc(NC2CC2)cc(-c2ccc3c(ccn3C3CC(C)(C)NC(C)(C)C3)c2)n1`, the “Population Apoptotic (%)” value [1] was 41%, the “Population Fragmented Nuclei (%)” value [1] was 27% and the “Population Healthy Nuclei (%)” value [1] was 42%. For the same molecule, the “Population Hoechst High Intensity Objects (%)” value [1] was 11%, the “Population Membrane Permeable-Phenotype (%)” value [1] was 22% and the “Population Mitochondria Different-Phenotype (%)” value [1] was 0%. For the same molecule, the “Population Mitotic Cells (%)” value [1] was 58%, the “Population Normal (%)” value [1] was 88% and the “Population Pyknosed Nuclei (%)” value [1] was 30%. The “Population Tubulin-Different-Phenotype (%)” value [1] was 35%, the “Total Cell Count” value [1] was 107 and the “Population Apoptotic (%)” value [2] was 38%. The “Population Fragmented Nuclei (%)” value [2] was 14%, the “Population Healthy Nuclei (%)” value [2] was 71% and the “Population Hoechst High Intensity Objects (%)” value [2] was 5%. For the same molecule, the “Population Membrane Permeable-Phenotype (%)” value [2] was 5%, the “Population Mitochondria Different-Phenotype (%)” value [2] was 41% and the “Population Mitotic Cells (%)” value [2] was 61%. For the same molecule, the “Population Normal (%)” value [2] was 94%, the “Population Pyknosed Nuclei (%)” value [2] was 13% and the “Population Tubulin-Different-Phenotype (%)” value [2] was 29%. The “Total Cell Count” value [2] was 1044, the “Population Apoptotic (%)” value [3] was 71% and the “Population Fragmented Nuclei (%)” value [3] was 42%. The “Population Healthy Nuclei (%)” value [3] was 4%, the “Population Hoechst High Intensity Objects (%)” value [3] was 10% and the “Population Membrane Permeable-Phenotype (%)” value [3] was 60%. For the same molecule, the “Population Mitochondria Different-Phenotype (%)” value [3] was 0%, the “Population Mitotic Cells (%)” value [3] was 28% and the “Population Normal (%)” value [3] was 89%. For the same molecule, the “Population Pyknosed Nuclei (%)” value [3] was 53%, the “Population Tubulin-Different-Phenotype (%)” value [3] was 40% and the “Total Cell Count” value [3] was 124. The “Population Apoptotic (%)” value [4] was 92%, the “Population Fragmented Nuclei (%)” value [4] was 75% and the “Population Hoechst High Intensity Objects (%)” value [4] was 7%. For the same molecule, the “Population Membrane Permeable-Phenotype (%)” value [4] was 100%, the “Population Mitochondria Different-Phenotype (%)” value [4] was 38% and the “Population Mitotic Cells (%)” value [4] was 7%. The “Population Normal (%)” value [4] was 92%, the “Population Pyknosed Nuclei (%)” value [4] was 19% and the “Population Tubulin-Different-Phenotype (%)” value [4] was 84%. For the same molecule, the “Total Cell Count” value [4] was 101, the “Population Apoptotic (%)” value [5] was 42% and the “Population Fragmented Nuclei (%)” value [5] was 33%. The “Population Healthy Nuclei (%)” value [5] was 39%, the “Population Hoechst High Intensity Objects (%)” value [5] was 15% and the “Population Membrane Permeable-Phenotype (%)” value [5] was 23%. For the same molecule, the “Population Mitochondria Different-Phenotype (%)” value [5] was 13%, the “Population Mitotic Cells (%)” value [5] was 57% and the “Population Normal (%)” value [5] was 84%. The “Population Pyknosed Nuclei (%)” value [5] was 27%, the “Population Tubulin-Different-Phenotype (%)” value [5] was 39% and the “Total Cell Count” value [5] was 114. The “Population Apoptotic (%)” value [6] was 22%, the “Population Fragmented Nuclei (%)” value [6] was 15% and the “Population Healthy Nuclei (%)” value [6] was 66%. The “Population Hoechst High Intensity Objects (%)” value [6] was 5%, the “Population Membrane Permeable-Phenotype (%)” value [6] was 10% and the “Population Mitochondria Different-Phenotype (%)” value [6] was 21%. The “Population Mitotic Cells (%)” value [6] was 77%, the “Population Normal (%)” value [6] was 94% and the “Population Pyknosed Nuclei (%)” value [6] was 18%. The “Population Tubulin-Different-Phenotype (%)” value [6] was 29%, the “Total Cell Count” value [6] was 1113 and the “Population Apoptotic (%)” value [7] was 76%. For the same molecule, the “Population Fragmented Nuclei (%)” value [7] was 38%, the “Population Healthy Nuclei (%)” value [7] was 11% and the “Population Hoechst High Intensity Objects (%)” value [7] was 19%. For the same molecule, the “Population Membrane Permeable-Phenotype (%)” value [7] was 63%, the “Population Mitochondria Different-Phenotype (%)” value [7] was 0% and the “Population Mitotic Cells (%)” value [7] was 24%. The “Population Normal (%)” value [7] was 80%, the “Population Pyknosed Nuclei (%)” value [7] was 50% and the “Population Tubulin-Different-Phenotype (%)” value [7] was 54%. For the same molecule, the “Total Cell Count” value [7] was 123, the “Population Apoptotic (%)” value [8] was 90% and the “Population Fragmented Nuclei (%)” value [8] was 73%. The “Population Healthy Nuclei (%)” value [8] was 10%, the “Population Hoechst High Intensity Objects (%)” value [8] was 7% and the “Population Membrane Permeable-Phenotype (%)” value [8] was 96%. The “Population Mitochondria Different-Phenotype (%)” value [8] was 75%, the “Population Mitotic Cells (%)” value [8] was 10% and the “Population Normal (%)” value [8] was 92%. For the same molecule, the “Population Pyknosed Nuclei (%)” value [8] was 15%, the “Population Tubulin-Different-Phenotype (%)” value [8] was 96% and the “Total Cell Count” value [8] was 104. The “Population Apoptotic (%)” value [9] was 58%, the “Population Fragmented Nuclei (%)” value [9] was 34% and the “Population Healthy Nuclei (%)” value [9] was 36%. The “Population Hoechst High Intensity Objects (%)” value [9] was 20%, the “Population Membrane Permeable-Phenotype (%)” value [9] was 16% and the “Population Mitochondria Different-Phenotype (%)” value [9] was 10%. The “Population Mitotic Cells (%)” value [9] was 41%, the “Population Normal (%)” value [9] was 79% and the “Population Pyknosed Nuclei (%)” value [9] was 28%. The “Population Tubulin-Different-Phenotype (%)” value [9] was 60%, the “Total Cell Count” value [9] was 105 and the “Population Apoptotic (%)” value [10] was 75%. The “Population Fragmented Nuclei (%)” value [10] was 46%, the “Population Healthy Nuclei (%)” value [10] was 49% and the “Population Hoechst High Intensity Objects (%)” value [10] was 8%. For the same molecule, the “Population Membrane Permeable-Phenotype (%)” value [10] was 26%, the “Population Mitochondria Different-Phenotype (%)” value [10] was 12% and the “Population Mitotic Cells (%)” value [10] was 25%. For the same molecule, the “Population Normal (%)” value [10] was 91%, the “Population Pyknosed Nuclei (%)” value [10] was 3% and the “Population Tubulin-Different-Phenotype (%)” value [10] was 46%. The “Total Cell Count” value [10] was 110, the “Population Apoptotic (%)” value [11] was 76% and the “Population Fragmented Nuclei (%)” value [11] was 59%. The “Population Healthy Nuclei (%)” value [11] was 25%, the “Population Hoechst High Intensity Objects (%)” value [11] was 39% and the “Population Membrane Permeable-Phenotype (%)” value [11] was 76%. For the same molecule, the “Population Mitochondria Different-Phenotype (%)” value [11] was 4%, the “Population Mitotic Cells (%)” value [11] was 23% and the “Population Normal (%)” value [11] was 60%. The “Population Pyknosed Nuclei (%)” value [11] was 15%, the “Population Tubulin-Different-Phenotype (%)” value [11] was 61% and the “Total Cell Count” value [11] was 137. The “Population Apoptotic (%)” value [12] was 75%, the “Population Fragmented Nuclei (%)” value [12] was 78% and the “Population Healthy Nuclei (%)” value [12] was 15%. The “Population Hoechst High Intensity Objects (%)” value [12] was 37%, the “Population Membrane Permeable-Phenotype (%)” value [12] was 33% and the “Population Mitochondria Different-Phenotype (%)” value [12] was 9%. For the same molecule, the “Population Mitotic Cells (%)” value [12] was 25%, the “Population Normal (%)” value [12] was 62% and the “Population Pyknosed Nuclei (%)” value [12] was 5%. For the same molecule, the “Population Tubulin-Different-Phenotype (%)” value [12] was 42% and the “Total Cell Count” value [12] was 215.

Source: ChEMBL document CHEMBL4689842, “EUbOPEN Chemogenomics Library wave 1” (2021)
